Screening data (PubChem)
KCNQ1 pot = potentiators or activators of human KCNQ1 potassium channel; P51787; CHO-K1 KCNQ1, thallium flux FluxOR fluorescence; hits give high values; B-score at 10 µM; 310,000 compounds, 0.35% hits;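 active = fluorescence ratio B-score, a plate-corrected score, at least three library SD, with initial intensity B-score within 5 SD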
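Doses: Single concentration per compound, DMSO matched to controls | Test system: KCNQ1-transfected CHO-K1 cells | Timing: 90 min dye loading and 20 min compound exposure, both at room temperature | Measured by: Kinetic FluxOR thallium fluorescence, 10-s 1-Hz baseline, 110-s post-stimulus read | Medium: Assay buffer with matched DMSO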
KCNK9 block = human KCNK9 channel inhibition | B-score at 10 µM | HEK293 KCNK9, FluxOR thallium flux fluorescence; hits give low values | 310,000 compounds, 1.2% hits;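 active = ratio B-score over 3 SD below the library mean, with starting fluorescence within 5 SD of its mean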;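 also: negative B-score means less thallium flux so channel inhibition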
Kir21 block = inhibitors of mouse Kir2.1 inward-rectifier potassium channel. P35561. HEK293-Kir2.1, FluxOR thallium flux fluorescence; hits give low values. B-score at 10 µM. 310,000 compounds, 0.85% hits. AID 1672;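 active = fluorescence ratio B-score at or below minus 3 SD of library scores, with starting-brightness B-score within 2 SD, cut at about -4.2 in these data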;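 also: channel flux triggered by added potassium and thallium sulfate stimulus; B-score of peak minus minimum fluorescence over baseline after thallium stimulus; more negative B-score means stronger Kir2.1 block with less thallium influx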
hERG rescue = compounds protecting human hERG from proarrhythmic drug block; CHO-hERG, FluxOR thallium flux, dofetilide IC70 present; 310,000 compounds, 0.51% hits; Q12809; activation (rescue from dofetilide block), less the hit threshold, % at 10 µM;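 active = activation above the mean of controls blocked by dofetilide plus 5 SD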;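 also: thallium influx through hERG after potassium depolarization seen as dye fluorescence rise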
KCNQ1 inh = blocks the human KCNQ1 potassium channel; P51787; CHO-K1 KCNQ1, FluxOR thallium flux fluorescence; hits give high values; B-score at 10 µM; 310,000 compounds, 1.3% hits;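 active = compounds whose thallium flux B-score, printed positive for inhibition, exceeds three library SD while starting fluorescence stays within three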;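 also: channel opened by potassium depolarization with thallium stimulus after 20 min compound exposure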
KCNK3 block = human KCNK3 channel inhibition, primary screen. O14649. CHO-KCNK3 thallium flux, FluxOR fluorescence; hits give low values. B-score at 10 µM. 340,000 compounds, 0.84% hits;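 active = B-score under library mean minus 4 SD, starting fluorescence ratio at most library mean plus 5 SD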;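 also: more negative B-score means stronger inhibition of thallium flux through KCNK3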
Target sequence (O14649 whole entry, looked up): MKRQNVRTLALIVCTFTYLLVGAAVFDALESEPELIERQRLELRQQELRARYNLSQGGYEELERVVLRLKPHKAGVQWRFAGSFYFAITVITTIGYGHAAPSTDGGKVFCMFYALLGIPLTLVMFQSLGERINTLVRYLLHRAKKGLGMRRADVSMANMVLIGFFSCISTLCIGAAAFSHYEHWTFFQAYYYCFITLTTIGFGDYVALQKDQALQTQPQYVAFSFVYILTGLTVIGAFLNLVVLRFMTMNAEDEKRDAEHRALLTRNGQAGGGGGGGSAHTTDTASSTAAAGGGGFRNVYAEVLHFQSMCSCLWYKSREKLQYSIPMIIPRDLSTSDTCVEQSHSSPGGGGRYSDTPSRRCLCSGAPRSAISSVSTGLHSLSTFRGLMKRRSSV
A number is an active result; . = inactive; / = no result shown. In the library only some 3.7% were active in any assay of this set; here they are far more common.

SMILES	KCNQ1 pot	KCNK9 block	Kir21 block	hERG rescue	KCNQ1 inh	KCNK3 block
O=C(CN1CCCN(S(=O)(=O)c2ccc(Br)s2)CC1)Nc1ccc(Cl)cc1	.	.	.	.	.	-9.3
S=C(Nc1ccccc1Cl)N(CCN1CCCCC1)Cc1ccco1	.	.	.	.	.	.
CSc1nc2nc(C)c(C/C=C/c3ccccc3)c(=O)n2[nH]1	.	.	.	.	.	.
CC1(C)Cc2c(cnn2-c2cccc(F)c2)C(NC(=O)CCc2cnccn2)C1 (stereo not drawn)	.	.	.	.	.	.
CCNC(=O)CC1C(=O)N(c2ccc(C)cc2)C(=O)N1CCc1sccc1C (stereo not drawn)	.	.	.	.	.	.
COCCOC1CCN(C(=O)c2cc(COc3ccc(F)cc3F)on2)CC1	.	.	.	.	.	.
O=C(CN(c1ccccc1)S(=O)(=O)c1ccc(F)cc1)NC1CCCCCC1	.	.	.	.	.	.
OCCC1CN(Cc2ccccc2OC2CCCC2)CCN1Cc1ccsc1 (stereo not drawn)	.	.	-4.5	.	.	.
CCCCNC(=S)N1CCn2cccc2C1c1ccccc1 (stereo not drawn)	.	.	.	.	.	.
COc1cccc(NC(=O)CNS(=O)(=O)c2ccc(Cl)cc2)c1	.	.	-4.24	.	.	.
CCN(CC(=O)Nc1ccccc1OC)C(=O)c1cc(-c2ccccc2)nn1-c1ccccc1	.	.	.	.	7	.
CCCCn1c(SCC(=O)c2ccc3c(c2)OCCO3)nnc1-c1ccoc1C	.	.	-5	.	.	.
CC1=NNC(=O)C1C(c1ccc(F)cc1)C(C#N)C#N (stereo not drawn)	.	.	-4.3	.	.	.
NC(=O)c1cc(S(=O)(=O)N2CCN(c3ccc([N+](=O)[O-])cc3)CC2)cs1	.	.	.	.	7	.
COc1ccccc1/C=N/N1C(=O)c2cccc3cccc(c23)C1=O	.	.	.	7.2	.	.
Cc1csc(NC(=O)CCS(=O)(=O)c2ccc(Br)cc2)n1	.	.	-4.32	.	.	.
O=C1CCC(C(=O)N2CCCC(C(=O)c3ccc4ccccc4c3)C2)=NN1 (stereo not drawn)	.	.	.	.	.	.
CNc1nc(NCc2ccccc2)c2ccccc2n1	.	.	-5.4	.	.	.
O=C(NC1CCCC1)c1sc(=S)n2c1[nH]c(=O)c1ccccc12	.	.	.	.	.	.
O=C(c1ccccc1)c1ncc[nH]1	.	.	.	.	.	.
O=[N+]([O-])c1ccc(Cl)c(/C=N/N2CCN(c3ccccc3)CC2)c1	.	-7.8	.	.	.	.
O=c1[nH]c(/C(=N\O)c2ccccc2)no1	.	-7.2	.	.	.	.
CC1CCN(C(=S)c2cn(Cc3ccccc3F)c3ccccc23)CC1	.	-6.6	.	.	.	.
C=C(C)CC(Nc1ccc(OC)cc1)c1ccco1 (stereo not drawn)	.	.	.	.	.	.
CCc1nc(SCC(=O)Nc2nnc(CC)s2)c2c(C)c(C)sc2n1	.	.	.	.	.	.
SMILES	KCNQ1 pot	KCNK9 block	Kir21 block	hERG rescue	KCNQ1 inh	KCNK3 block
Cc1cccn2c(=O)c3cc(C(=O)N4c5ccccc5CC4C)n(C)c3nc12 (stereo not drawn)	.	.	.	9.2	.	.
CCN(CC)c1ccc2nc3ccc(N)cc3[n+](-c3ccccc3)c2c1	/	/	/	/	/	-9.15
COc1cccc(NC(=S)N(Cc2ccco2)C(C)c2ccco2)c1 (stereo not drawn)	.	.	.	.	.	.
CC(=O)Oc1c(C(=O)c2nnc(C)o2)c(=O)n(C)c2ccccc12	.	.	.	.	.	.
Cc1ccc2c(c1)Oc1ccccc1C=C2C(=O)O	.	.	.	.	.	.
CC(C)c1ccc(CNc2ccc([N+](=O)[O-])cn2)cc1	.	.	.	.	7	.
Cc1cc(C)c(Cc2c(C)nc3c(C(=O)NCc4ccco4)cnn3c2C)c(C)c1	.	-7.29	.	.	.	.
CCn1c(SCC(=O)OCc2ccccc2)nnc1-c1ccco1	.	.	-5.87	.	.	.
OC(CNCCc1ccccc1)COc1ccc(OCC(O)CNCCc2ccccc2)cc1 (stereo not drawn)	.	.	-11	.	.	.
CC(C)(C)c1ccc(C(=O)O[C@H]2[C@H](Cc3ccccc3)NS(=O)(=O)[C@H]3C[C@@H]4C=C[C@]23O4)cc1	/	/	/	/	/	.
N#Cc1ccccc1Sc1ccccc1C(=O)Nc1ccc2ccccc2c1	.	.	.	.	.	.
CC(=O)Nc1ccc(NC(=O)C(C)OC(=O)c2ccccc2NS(=O)(=O)c2cccs2)cc1 (stereo not drawn)	.	.	.	.	.	.
CC(=O)/C=C/c1ccc2ccccc2n1	.	.	-4.79	.	.	.
CC1(C)Oc2ccc3ccc(=O)oc3c2/C(=C/Nc2cccc(O)c2)C1=O	.	-6.7	.	.	6	.
Cc1cc(SCC(=O)NCCC2=CCCCC2)nc2ccccc12	.	.	-16	.	.	.
Cc1cccc(N(C)c2ncnc3onc(-c4ccc(F)cc4)c23)c1C	.	.	.	.	.	.
Cc1ccc(C(=O)OCn2ncc(Cl)c(Cl)c2=O)cc1	10	.	.	.	.	.
CCc1cc2c(=O)c(-c3ccc4c(c3)OCCO4)coc2cc1OS(C)(=O)=O	.	.	.	.	6	.
CCOC(=O)CSc1nc2c([nH]c3ccccc32)c(=O)n1C	.	.	.	6.7	.	.
Cc1ccc(CNCCC2=CCCCC2)cc1	.	.	-6.9	.	.	.
OC(CNCCc1ccc(Cl)cc1)COc1ccc2ccccc2c1 (stereo not drawn)	/	/	/	/	/	.
Cc1cccc(C)c1NC(=O)CSc1nnc(C2CCCCC2)o1	.	.	.	.	.	.
C=CCN(CC=C)C(=S)NC(=O)Cc1cccc2ccccc12	10	.	.	10.2	.	.
CCN(C(=O)c1ccccc1)c1ccc([N+](=O)[O-])cc1	.	.	.	.	.	.
Nc1c(C(=O)NCC2CCCO2)sc2nc3c(c(-c4ccco4)c12)CC/C3=C\c1ccco1 (stereo not drawn)	/	/	/	/	/	-12
SMILES	KCNQ1 pot	KCNK9 block	Kir21 block	hERG rescue	KCNQ1 inh	KCNK3 block
Cc1ccc(Nc2cc(C)c3c(O)cccc3n2)cc1C	.	.	.	.	.	.
N#CC1C(=N)Cc2ccccc2-c2ccccc21 (stereo not drawn)	/	/	/	/	/	.
CC(=O)c1c(O)cc(C)n(-c2ccc(F)cc2)c1=O	8	.	.	.	.	.
O=c1oc(-c2ccc(Cl)c(Cl)c2)nn1-c1ccc(C(F)(F)F)cn1	.	.	.	.	.	.
Cc1cc(OCc2cc(C(=O)N(C)CC3CCOCC3)no2)cc(C)c1Cl	.	.	-5.1	.	.	.
CCn1c2ccccc2c2cc(CNCc3ccc(OC)cc3OC)ccc21	.	.	-9.8	.	.	.
COc1cc2c(cc1OC)CN(C(=O)c1ccc(-c3ccccc3)cc1)CC2	.	.	.	.	.	.
CC(=O)Nc1cccc(NC(=O)CSc2nnc3ccc(-c4ccncc4)nn23)c1	.	.	.	.	.	.
